Mac1 fbg enh = enhancers of human CD11b/CD18 binding to fibrinogen | P05107+P11215 | K562 CD11b/CD18 adhesion to fibrinogen, ATPlite luminescence | activation, % at 10 µM | 93,000 tested, 0.07% active | AID 1499;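 active = 10 µM primary screen giving 50% or more activity, confirmed by 40% or more on retest at that dose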
RORA act = activators of human nuclear receptor RORA. P35398. CHO-K1 Gal4-RORA LBD luciferase reporter, luminescence; percent increase over mock-subtracted basal signal. activation, % at 10 µM. 65,000 tested, 1.5% active. AID 560;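 active = activation above the mean of all tested compounds plus 3 SD, cut at about 49% in these data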;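 note: 0% = DMSO-treated RORA cells and 100% = added signal equal to DMSO minus mock-transfected cells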
Mac1 fbg inh = blocks human CD11b/CD18 adhesion to fibrinogen; K562 CD11b/CD18 adhesion to fibrinogen, ATPlite luminescence; Mn2+ added to activate the integrin; inhibition, % at 10 µM; 93,000 tested, 0.54% active;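 active = primary inhibition of 50% or more at 10 µM, then 40% or more on retest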
Calb biofilm kill = kills Candida albicans biofilms. C. albicans biofilm + clotrimazole, Alamar Blue. inhibition, % at 6 µM. AID 834. 85,000 tested, 0.14% active;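 active = inhibition above 20%; inactive = inhibition below 20%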;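 note: preformed 24 hr biofilms exposed to compound for 48 hr; 0% = biofilm without compound and 100% = blank killed by clotrimazole plus chlorhexidine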
SF1 activator = activates the human nuclear receptor SF-1; AID 522; 65,000 tested, 1.9% active; activation, % at 10 µM; CHO-K1 Gal4-SF-1 LBD luciferase reporter; % increase over DMSO SF-1-specific signal; Q13285;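 active = activation above the mean activation of all tested compounds plus 3 SD, cut at about 50% in these data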
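Compound – one dose, 10 µM compound, 1% DMSO · Test system – transient Gal4-SF-1 LBD reporter, CHO-K1 · Input – 4,000 cells in each well · Read-out basis – percent activation relative to DMSO median and mock-transfected background · Replicates – single measurement per compound · Technique – steady-glow luciferase luminescence, read after 15 min reagent incubation · Timing – 20 h compound treatment, 37 °C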
MT1-MMP txn act = activates MT1-MMP transcription; HT1080 MT1-MMP promoter luciferase reporter, luminescence, overnight; stronger effect = higher value; activation factor at 10 µM; 86,000 tested, 0.16% active;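 active = activation factor of at least 2 for MT1-MMP transcription at 10 µM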
* marks the source's active call; other numbers are inactive results; nt = not tested or not shown; ! = not active in a repeat. Hits are enriched below; roughly 2.2% of the tested compounds scored in any of these assays.

SMILES | Mac1 fbg enh | RORA act | Mac1 fbg inh | Calb biofilm kill | SF1 activator | MT1-MMP txn act
c1ccc(CSCc2cn3ccsc3n2)cc1 | 0 | 58* | -17 | 8 | 54* | 1.7
Cc1nc2cc(C(=O)O)ccc2s1 | 2 | 21 | 5 | nt | 53* | 1.9
Cc1cc(NCCOCCO)n2ncc(-c3ccc(Cl)cc3)c2n1 | 4 | 89* | 6 | 11 | 9 | 1.2
CC(=O)c1cc2c(=O)c3cc(C)ccc3oc2nc1C | 9 | 58* | -43 | 7 | 38 | 1.2
CCC/C=C(\CCC)C(NS(=O)(=O)c1cccc2cccnc12)c1ccc(-c2ccccc2)cc1 (stereo not given) | nt | nt | nt | nt | nt | 1.2
O=C1NC(=S)SC1=C1CCCCCC1 | -3 | -10 | 59* | 10 | 4 | 1.1
COC(=O)c1ccc(C(NC(=O)OCc2ccccc2)/C(F)=C/[C@@H](C)C(=O)NCc2nc3ccccc3s2)cc1 (stereo not given in full) | nt | nt | nt | nt | nt | 1.1
Cc1ccc(NC(=O)NC2CCCCC2)cc1Cl | -3 | 106* | -35 | -1 | 74* | 1.3
CCOc1ccc(-c2nnc(-c3cccs3)o2)cc1OCC | 0 | 53* | 5 | 4 | 17 | 1.4
COc1cc(C)c(S(=O)(=O)NCc2ccc3c(c2)OCO3)cc1C | -12 | 16 | -4 | 27* | 1 | 1
CCC(CC)NC(=O)COC(=O)c1ccc(NS(=O)(=O)c2ccc3c(c2)OCCO3)cc1 | 4 | nt | 1 | nt | nt | nt
Nc1c(C(=O)c2ccccc2)oc2ccc(Br)cc12 | 1 | 53* | 5 | 5 | 140* | 1.9
O=C(Cc1ccccc1)Nc1ccc(CN2CCOCC2)cc1 | -9 | 56* | nt | nt | 41 | 1.2
O=C(Nc1cccc2nsnc12)c1cccs1 | 0 | 78*! | -12 | 3 | 24 | 1.7
Cc1oc(C(C)(C)C)cc1C(=O)Nc1ccc2c(c1)OCCO2 | -3 | 64* | 11 | 8 | 57* | 1.8
COC(=O)CSc1nnnn1-c1cccc2ccccc12 | 5 | 6 | -40 | 4 | -2 | 1.2
CCOc1ccc(-c2cc(C(=O)N3CCN(c4ccccn4)CC3)c3ccccc3n2)cc1 | -6 | 76* | 82 | -3 | 91* | 0.9
CC1(C(=O)NCCCNc2ncc(C(F)(F)F)cc2Cl)C=CC2(CCCCC2)N1C(=O)c1ccccc1 (stereo not given) | nt | nt | nt | nt | nt | 1
CCN(CC)c1ccc2cc(C(C)=O)c(=O)oc2c1 | -1 | nt | 3 | 1 | nt | 1.5
CCc1ccc(C(=O)CN2C(=O)NC(C)(CCc3ccccc3)C2=O)cc1 (stereo not given) | 2 | nt | 16 | nt | nt | nt
CCn1c(-c2ccc(F)cc2)cnc1SCC(=O)N1CCCCC1C (stereo not given) | -2 | nt | 11 | nt | nt | nt
N=C1C(c2nc3ccccc3s2)=C(O)CN1Cc1ccco1 | 2 | 36 | 2 | 7 | 52* | 1.4
COc1ccccc1Oc1ccc(S(=O)(=O)NCc2ccccn2)cc1 | -7 | -13 | 68* | 3 | -3 | 1.3
CCc1nnc(N2C(=O)c3ccc(Oc4ccc([N+](=O)[O-])cc4)cc3C2=O)s1 | 8 | nt | -4 | nt | nt | nt
O=C(Nc1ccccc1)Nc1ccc2snnc2c1 | nt | nt | nt | 7 | nt | 1.8
SMILES | Mac1 fbg enh | RORA act | Mac1 fbg inh | Calb biofilm kill | SF1 activator | MT1-MMP txn act
COCCNC(=O)C1(C)C=CCN1C(C)=O (stereo not given) | nt | nt | nt | nt | nt | 1.1
COc1ccc(OC)c(-c2nnc(NC(=O)C(C)Sc3nncn3C)s2)c1 (stereo not given) | -2 | -10 | 9 | 23* | 4 | 1.2
CC1CN(C(=O)Nc2ccc3c(c2)OCO3)CC(C)O1 (stereo not given) | 0 | nt | -10 | 0 | nt | 1.5
CC(C)NC(=O)CCCOc1ccc(Cl)cc1Cl | -4 | nt | 30 | -1 | nt | 1.2
CCOc1ccc(NC(=O)c2cc3cc4ccc(OC)cc4nc3o2)cc1 | 30 | nt | -43 | 58* | nt | 1
COC(=O)c1ccc(C(NC(=O)OCc2ccccc2)/C(F)=C/[C@@H](C)C(=O)Nc2ccc(OC)cc2)cc1 (stereo not given in full) | nt | nt | nt | nt | nt | 1.2
O=C(COc1ccc(Cl)cc1Cl)Nc1ccc(Cl)cn1 | -3 | 30 | 0 | 6 | 31 | 0.9
O=C(O)CSc1nnnn1-c1ccc2c(c1)OCCO2 | -4 | nt | 0 | nt | nt | nt
C=CCn1c(C)cc(C(=O)COC(=O)COc2ccccc2C#N)c1C | -4 | -21 | -7 | 11 | 29 | 1
COC(=O)[C@@]1(Cc2ccc(F)cc2)[C@H]2c3cc(C(=O)N(C)C)n(Cc4ccc(O)c(OC)c4)c3C[C@H]2CN1C(=O)c1ccccc1 | nt | nt | nt | nt | nt | 1.2

Screening results from PubChem BioAssay.
